ChEMBL document CHEMBL3352404, “Lower homologues of ahpatinin, aspartic protease inhibitors, from a marine Streptomyces sp” (J Nat Prod, 2014)
Starred links: 1 amine or outer side, 2 acyl side, 3 side chain; linkers in the order of their positions; H or OH if unused. Non-standard residues stand in square brackets, D forms with d. Residues, ends and D or L forms follow the SMILES beside them. *: point of attachment. Ahppa(3S,4S) = O=C(C[C@H](O)[C@H](Cc1ccccc1)N[*:1])[*:2]; Sta = CC(C)C[C@H](N)[C@@H](O)CC(=O)O; Isobutyryl = CC(C)C(=O)*; Propionyl = CCC(=O)*

How the values were obtained:
Cathepsin B = Cathepsin B (Bos taurus, UniProt P07688); assay: Inhibition of bovine spleen cathepsin B using Z-Arg-Arg-AMC as substrate after 30 mins by fluorescence assay
In short: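 Enzyme stock 1 unit/mL in 50 mM MES pH 6.0 with 0.1% Brij-35, diluted 100-fold in the same buffer before use. Test sample was mixed with diluted enzyme and 25 μM Z-Arg-Arg-AMC (substrate solution in DMSO, pre-mixing level) and incubated 37 °C for 30 min. Released AMC was read by fluorescence, excitation 345 nm, emission 440 nm.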

[1] = Inhibition of porcine gastric mucosa pepsin using MOCAc-Ala-Pro-Ala-Lys-Phe-Phe-Arg-Leu-Lys (Dnp)-NH2 as substrate after 20 mins by fluorescence assay; parameters: species or system Sus scrofa
In short: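 Test solution in MeOH was diluted into 0.1 M ammonium formate buffer pH 3.0. Pepsin solution (1 μg/mL in the buffer) was added, then 10 μM fluorogenic substrate solution (pre-mixing level). The mixture was incubated 30 °C for 20 min. Released MOCAc-Ala-Pro-Ala-Lys-Phe was read by fluorescence, excitation 328 nm, emission 393 nm.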

| SMILES | IC50 (Cathepsin B) [µM] | IC50 [1] [µM] |
| --- | --- | --- |
| CCC(=O)N[C@H](C(=O)N[C@H](C(=O)N[C@@H](CC(C)C)[C@@H](O)CC(=O)N[C@@H](C)C(=O)N[C@@H](Cc1ccccc1)[C@@H](O)CC(=O)O)C(C)C)C(C)C (Propionyl-VV[Sta]A-{Ahppa(3S,4S)}) | 25 | 0.05 |
| CC(C)C[C@H](NC(=O)[C@@H](NC(=O)[C@@H](NC(=O)C(C)C)C(C)C)C(C)C)[C@@H](O)CC(=O)N[C@@H](C)C(=O)N[C@@H](Cc1ccccc1)[C@@H](O)CC(=O)O (Isobutyryl-VV[Sta]A-{Ahppa(3S,4S)}) | 26 |  |
| CC(C)C[C@H](NC(=O)[C@H](C)NC(=O)C[C@H](O)[C@H](CC(C)C)NC(=O)[C@@H](NC(=O)[C@@H](NC(=O)C(C)C)C(C)C)C(C)C)[C@@H](O)CC(=O)O (Isobutyryl-VV[Sta]A[Sta]-OH) | 29 |  |

Molecules with a lower IC50 (Cathepsin B), results first:

| IC50 (Cathepsin B) [µM] | IC50 [1] [µM] | SMILES |
| --- | --- | --- |
| 17 | 0.011 | CC(=O)N[C@H](C(=O)N[C@H](C(=O)N[C@@H](CC(C)C)[C@@H](O)CC(=O)N[C@@H](C)C(=O)N[C@@H](CC(C)C)[C@@H](O)CC(=O)O)C(C)C)C(C)C [ACETYLPEPSTATIN] |
| 15 | 0.011 | CC(=O)N[C@H](C(=O)N[C@H](C(=O)N[C@@H](CC(C)C)[C@@H](O)CC(=O)N[C@@H](C)C(=O)N[C@@H](Cc1ccccc1)[C@@H](O)CC(=O)O)C(C)C)C(C)C (Ac-VV[Sta]A-{Ahppa(3S,4S)}) |
| 10 | 0.018 | CCC(=O)N[C@H](C(=O)N[C@H](C(=O)N[C@@H](CC(C)C)[C@@H](O)CC(=O)N[C@@H](C)C(=O)N[C@@H](CC(C)C)[C@@H](O)CC(=O)O)C(C)C)C(C)C (Propionyl-VV[Sta]A[Sta]-OH) |
